Results published in ChEMBL document CHEMBL1821561 (Bioorg Med Chem, 2011).
Counter-ions that a name gives are not always drawn.

Assays:
[1] = Displacement of [3H]SCH23390 from dopamine D1-like receptor in pig striatal tissue homogenates after 30 mins by scintillation counting; assay type: tissue-based, Sus scrofa, Striatum
[2] = Displacement of [3H]-N-methylspiperone from dopamine D2-like receptor in pig striatal tissue homogenates after 30 mins by scintillation counting; assay type: tissue-based, Sus scrofa, Striatum
Method in brief: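 Porcine striatal membranes with 0.2 nM [3H]-N-methylspiperone plus 50 nM ketanserin to block 5-HT2A sites. Buffer 50 mM HEPES, 4 mM MgCl2, pH 7.4. Nonspecific binding defined with (+)-butaclamol. Incubated 37 °C for 30 min, then filtered and washed with ice-cold Tris/NaCl.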

D(1A) dopamine receptor [3] = molecular target: T1, D(1A) dopamine receptor (Homo sapiens, UniProt P21728); assay: Intrinsic activity at human dopamine D1 receptor expressed in HEK293 cells assessed as cAMP accumulation after 15 mins relative to dopamine; assay type: functional, cell-based
Method in brief: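 HEK293 cells stably expressing hD1 (about 1800 fmol/mg) grown to 90–95% confluency. Medium replaced with 500 µM IBMX in EBSS, then drug added in duplicate for 15 min at 37 °C. Stopped with 3% trichloroacetic acid. cAMP measured by [3H]cAMP competition with bovine adrenal binding protein against a standard curve. Maximal response expressed as percent of 10 µM dopamine.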

D(1A) dopamine receptor [4] = molecular target: T1, D(1A) dopamine receptor; assay: Agonist activity at human dopamine D1 receptor expressed in HEK293 cells assessed as cAMP accumulation after 15 mins; assay type: functional, cell-based
Sus scrofa = organism: Sus scrofa; assay: Ratio of SKF38393 Ki to compound Ki for dopamine D1-like receptor in pig striatal tissue homogenates; assay type: tissue-based; conditions: Striatum

T1 sequence (P21728 whole entry): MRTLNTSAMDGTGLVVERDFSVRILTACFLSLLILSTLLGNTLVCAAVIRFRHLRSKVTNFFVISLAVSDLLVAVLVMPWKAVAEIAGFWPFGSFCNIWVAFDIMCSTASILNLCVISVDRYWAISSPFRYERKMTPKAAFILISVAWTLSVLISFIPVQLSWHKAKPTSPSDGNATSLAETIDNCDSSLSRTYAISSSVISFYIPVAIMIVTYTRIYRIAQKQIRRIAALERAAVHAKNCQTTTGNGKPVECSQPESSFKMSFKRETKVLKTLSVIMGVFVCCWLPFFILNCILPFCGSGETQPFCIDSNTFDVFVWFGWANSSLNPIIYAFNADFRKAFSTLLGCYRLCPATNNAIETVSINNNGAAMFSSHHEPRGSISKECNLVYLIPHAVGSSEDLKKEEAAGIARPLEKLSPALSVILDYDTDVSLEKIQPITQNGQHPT

| SMILES | Ki [1] [nM] | Ki [2] [µM] | Intrinsic activity (D(1A) dopamine receptor [3]) [%] | EC50 (D(1A) dopamine receptor [4]) [nM] | Ratio Ki (Sus scrofa) |
| --- | --- | --- | --- | --- | --- |
| CN1CCc2cc(Cl)c(O)cc2[C@@H](c2ccccc2)C1 | 0.64 |  |  |  |  |
| Oc1cc2c(cc1O)[C@@H](c1ccccc1)CNCC2 | 151 | 2.36 | 93 |  |  |
| Oc1cc2c(cc1O)[C@@H]1c3ccccc3CC[C@@H]1NCC2 (racemic) | 22000 | 88 |  |  |  |
| Oc1cc2c(cc1O)[C@H]1c3ccccc3CC[C@@H]1NCC2 (racemic) | 257 | 8.48 | 28 | 438 |  |
| Oc1cc2c(cc1O)[C@H]1c3ccccc3OC[C@@H]1NCC2 (racemic) | 186 | 44.8 | 60 | 570 |  |
| Oc1cc2c(cc1O)[C@H]1c3ccccc3SC[C@@H]1NCC2 (racemic) | 92 | 28 | 21 | 584 | 1.6 |
| Oc1cc2c(cc1O)[C@H]1c3ccccc3CN[C@@H]1CC2 (racemic) [DIHYDREXIDINE] |  | 0.32 | 103 |  |  |
| CN1CCc2cc(Cl)c(O)cc2[C@H]2c3ccccc3CC[C@@H]21 [ECOPIPAM HYDROCHLORIDE] | 1.3 | 2.01 |  |  |  |
